Measured values: ChEMBL document CHEMBL1147069, “Gambogic amide, a selective agonist for TrkA receptor that possesses robust neurotrophic activity, prevents neuronal cell death” (Proc Natl Acad Sci U S A, 2007)
Active and inactive are the calls of the source.

What was measured:
[1] = target: Mitogen-activated protein kinase 1 (Homo sapiens) (UniProt P28482); assay: Induction of ERK2 phosphorylation
Hippocampal neurone [2] = assay: Neuroprotective effect in glutamate-induced cell death in rat hippocampal neurons after 30 mins; format: functional, tissue-based; details: Hippocampus
Procedure, shortened: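 Primary hippocampal neurons were pretreated with compounds for 30 min, then exposed to 50 μM glutamate for 16 h. Apoptosis was quantified with the MR(DEVD)2 caspase-3 dye; NGF served as positive control. Three independent experiments, mean ± SD.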

[3] = target: BDNF/NT-3 growth factors receptor (Homo sapiens) (UniProt Q16620); assay: Induction of TrkB tyrosine phosphorylation in transfected HEK293 cells; format: cell-based
PC-12 [4] = assay: Induction of neurite outgrowth in rat PC12 cells; format: functional, cell-based
Procedure, shortened: (§1)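 PC12 cells were seeded at 1 × 10^4 per well on poly-L-lysine and grown 24 h, then treated with compounds (0.5 μM, or 10–50 nM in dose series) or NGF for 5 days, with medium replenished every other day. Neurites were counted as processes longer than two cell bodies. Three independent experiments.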

[5] = Suppression of staurosporine-initiated apoptosis in mouse T17 cells at 0.5 uM
[6] = target: Tumor necrosis factor receptor superfamily member 16 (Homo sapiens) (UniProt P08138); assay: Binding affinity to p75NTR
[7] = target: Mitogen-activated protein kinase 3 (Mus musculus) (UniProt Q63844); assay: Induction of ERK1 phosphorylation in mouse T17 cells
TrkB-stable [8] = assay: Induction of MAPK signaling activation in TrkB-stable cells; format: cell-based
[9] = target: Mitogen-activated protein kinase 1 (Mus musculus) (UniProt P63085); assay: Induction of ERK2 phosphorylation in mouse T17 cells
SN56 = assay: Suppression of staurosporine-initiated apoptosis in mouse SN56 cells at 0.5 uM; format: functional, cell-based
Procedure, shortened: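 Murine SN56 basal forebrain cells and their rat-TrkA stably transfected line T17 (DMEM, 1 mM pyruvate, 10% FBS; T17 with 300 μg/ml G418). Cells were preincubated with 0.5 μM compound, then given 1 μM staurosporine for 9 h. Apoptosis was read with the caspase-3-activated dye MR(DEVD)2 (10 μM, last hour) plus Hoechst counterstain after fixation. Three independent experiments, mean ± SD.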

[10] = target: Epidermal growth factor receptor (Homo sapiens) (UniProt P00533); assay: Binding affinity to EGFR
[11] = target: High affinity nerve growth factor receptor (Rattus norvegicus) (UniProt P35739); assay: Induction of TrkA phosphorylation in rat hippocampal neurons at 0.5 uM after 30 mins; format: tissue-based; details: Hippocampus
Procedure, shortened: (§2)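 Primary hippocampal neurons were treated with 0.5 μM compounds for 30 min; lysates were immunoblotted with anti-phospho-Trk Y490 antibody. Repeated more than three times.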

Mus musculus [12] = assay: Neuroprotective effect on C57BL/6 mouse hippocampal CA3 region assessed as decrease in kainic acid-induced neuronal cell death at 2 mg/kg, sc after 5 days; format: functional; set-up: scale not given: the % may be the effect or the level left; details: route subcutaneous
Procedure, shortened: (§3)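 C57BL/6 mice were given 2 mg/kg s.c., followed by 25 mg/kg kainic acid. After 5 days, mice were perfused and 5 μm brain sections cut. Hippocampal apoptosis was quantified by TUNEL with DAPI counterstain.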

[13] = target: High affinity nerve growth factor receptor (Rattus norvegicus) (UniProt P35739); assay: Reversal of TrkA phosphorylation in rat hippocampal neurons at 0.5 uM after 30 mins in presence of K252a; format: tissue-based; details: Hippocampus
[14] = target: BDNF/NT-3 growth factors receptor (Homo sapiens) (UniProt Q16620); assay: Binding affinity to TrkB
Rattus norvegicus [15] = species on record: Rattus norvegicus; assay: Reversal of TrkA Y751 phosphorylation in rat hippocampal neurons at 0.5 uM after 30 mins in presence of K252a; format: tissue-based; details: Hippocampus
[16] = target: High affinity nerve growth factor receptor (Rattus norvegicus) (UniProt P35739); assay: Induction of Akt phosphorylation in rat primary hippocampal neurons after 30 mins; format: tissue-based; details: Hippocampus
Procedure, shortened: (§4)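 Hippocampal neurons were given 0.5 μM compound for 5–180 min (time course), or a dose range for 30 min, with 50 ng/ml NGF for comparison. Akt phosphorylation was detected by immunoblotting with phospho-Akt (473/308) antibodies.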

[17] = target: High affinity nerve growth factor receptor (Homo sapiens) (UniProt P04629); assay: Stimulation of TrkA dimerization co-transfected in HEK293 cells at 0.5 uM after 30 mins by immunoblotting analysis in presence of green fluorescent protein; format: cell-based
Procedure, shortened: (§5)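 HEK293 cells were cotransfected with GFP-TrkA plus HA-TrkA or HA-TrkB, then treated with 0.5 μM compound for 30 min. GFP-TrkA was immunoprecipitated with anti-GFP and coprecipitated receptor detected by anti-HA immunoblot.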

HEK293 = assay: Stimulation of TrkA and TrkB dimerization co-transfected in HEK293 cells at 0.5 uM after 30 mins by immunoblotting analysis; format: cell-based; procedure, shortened: as §5
PC-12 [18] = assay: Induction of neurite outgrowth in rat PC12 cells at 0.5 uM after 5 days; format: functional, cell-based; procedure, shortened: as §1
[19] = target: NT-3 growth factor receptor (Homo sapiens) (UniProt Q16288); assay: Binding affinity to TrkC
[20] = target: RAC-alpha serine/threonine-protein kinase (Mus musculus) (UniProt P31750); assay: Induction of Akt phosphorylation in mouse T17 cells
Hippocampal neurone [21] = assay: Neuroprotective effect in oxygen-glucose deprivation triggered cell death in rat hippocampal neurons after 30 mins; format: functional, tissue-based; details: Hippocampus
Procedure, shortened: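 Primary hippocampal neurons were pretreated with compounds or NGF 30 min before oxygen–glucose deprivation; apoptosis was assayed 3 h later, including a dose titration. Three independent experiments, mean ± SD.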

[22] = target: NT-3 growth factor receptor (Homo sapiens) (UniProt Q16288); assay: Induction of TrkC tyrosine phosphorylation in transfected HEK293 cells; format: cell-based
[23] = target: High affinity nerve growth factor receptor (Homo sapiens) (UniProt P04629); assay: Induction of TrkA tyrosine phosphorylation in transfected HEK293 cells; format: cell-based
Rattus norvegicus [24] = species on record: Rattus norvegicus; assay: Induction of TrkA Y751 tyrosine phosphorylation in rat hippocampal neurons at 0.5 uM after 30 mins by immunoblotting staining; format: tissue-based; details: Hippocampus
Rattus norvegicus [25] = species on record: Rattus norvegicus; assay: Reversal of TrkA Y490 phosphorylation in rat hippocampal neurons at 0.5 uM after 30 mins in presence of K252a; format: tissue-based; details: Hippocampus
[26] = target: Mitogen-activated protein kinase 3 (Homo sapiens) (UniProt P27361); assay: Induction of ERK1 phosphorylation
Mus musculus [27] = assay: Neuroprotective effect on C57BL/6 mouse hippocampal CA1 region assessed as decrease in kainic acid-induced neuronal cell death at 2 mg/kg, sc after 5 days; format: functional; set-up: scale not given: the % may be the effect or the level left; details: route subcutaneous; procedure, shortened: as §3
[28] = target: Receptor tyrosine-protein kinase erbB-3 (Homo sapiens) (UniProt P21860); assay: Binding affinity to ErbB3
TrkB-stable [29] = assay: Induction of PI3K signaling activation in TrkB-stable cells; format: cell-based
[30] = target: High affinity nerve growth factor receptor (Rattus norvegicus) (UniProt P35739); assay: Induction of Akt phosphorylation in rat primary hippocampal neurons at 0.5 uM; details: Hippocampus, TDE = time-dependent effect; procedure, shortened: as §4
PC-12 [31] = assay: Blockade of induction of neurite outgrowth in rat PC12 cells in presence of K252a; format: functional, cell-based
[32] = target: High affinity nerve growth factor receptor (Homo sapiens) (UniProt P04629); assay: Binding affinity to TrkA kinase
Procedure, shortened: (§6)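 GFP-tagged TrkA (wild-type or kinase-dead) expressed in transfected HEK293 cells; lysates bound to gambogic amide immobilised on Affi-Gel 102 through an amide bond. For Kd, TrkA-loaded beads were competed with increasing free compound. After extensive washing, bead-bound protein was immunoblotted with anti-GFP and quantitated densitometrically.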

[33] = target: High affinity nerve growth factor receptor (Rattus norvegicus) (UniProt P35739); assay: Induction of TrkA tyrosine phosphorylation in rat hippocampal neurons at 0.5 uM after 30 mins by immunoblotting staining; format: tissue-based; details: Hippocampus; procedure, shortened: as §2
[34] = target: High affinity nerve growth factor receptor (Homo sapiens) (UniProt P04629); assay: Binding affinity to TrkA; procedure, shortened: as §6
T17 [35] = assay: […] in staurosporine-initiated apoptosis in mouse T17 cells at 0.5 uM
T17 [36] = assay: Induction of MAPK phosphorylation in mouse T17 cells
[37] = target: High affinity nerve growth factor receptor (Rattus norvegicus) (UniProt P35739); assay: Induction of Akt phosphorylation in rat primary hippocampal neurons; format: tissue-based; details: Hippocampus; procedure, shortened: as §4
[38] = target: NT-3 growth factor receptor (Homo sapiens) (UniProt Q16288); assay: Binding affinity to recombinant GST-TrkC
Procedure, shortened: (§7)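 Recombinant GST-TrkA, GST-TrkB or GST-TrkC proteins tested in an in vitro binding assay with the compounds; experiments were repeated more than three times.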

Rattus norvegicus [39] = assay: Neuroprotective effect in rat MCAO model assessed as decrease in cerebral blood flow at 2 mg/kg within 5 mins; format: functional, Brain; set-up: scale not given: the % may be the effect or the level left
Procedure, shortened: (§8)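 Adult male rats underwent 2 h transient MCAO; vehicle or 2 mg/kg was given 5 min before reperfusion onset. Relative cerebral blood flow over ipsilateral parietal cortex was measured by laser-Doppler flowmetry versus preischemic levels. Values are mean ± SD, compared by Student's t test.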

[40] = target: High affinity nerve growth factor receptor (Homo sapiens) (UniProt P04629); assay: Binding affinity to recombinant GST-TrkA; procedure, shortened: as §7
Rattus norvegicus [41] = assay: Neuroprotective effect in rat MCAO model assessed as increase in cerebral blood flow at 2 mg/kg after 120 mins of filament withdrawal; format: functional, Brain; procedure, shortened: as §8
[42] = target: BDNF/NT-3 growth factors receptor (Homo sapiens) (UniProt Q16620); assay: Binding affinity to recombinant GST-TrkB; procedure, shortened: as §7

Sequence of High affinity nerve growth factor receptor (Rattus norvegicus) (P35739 whole entry): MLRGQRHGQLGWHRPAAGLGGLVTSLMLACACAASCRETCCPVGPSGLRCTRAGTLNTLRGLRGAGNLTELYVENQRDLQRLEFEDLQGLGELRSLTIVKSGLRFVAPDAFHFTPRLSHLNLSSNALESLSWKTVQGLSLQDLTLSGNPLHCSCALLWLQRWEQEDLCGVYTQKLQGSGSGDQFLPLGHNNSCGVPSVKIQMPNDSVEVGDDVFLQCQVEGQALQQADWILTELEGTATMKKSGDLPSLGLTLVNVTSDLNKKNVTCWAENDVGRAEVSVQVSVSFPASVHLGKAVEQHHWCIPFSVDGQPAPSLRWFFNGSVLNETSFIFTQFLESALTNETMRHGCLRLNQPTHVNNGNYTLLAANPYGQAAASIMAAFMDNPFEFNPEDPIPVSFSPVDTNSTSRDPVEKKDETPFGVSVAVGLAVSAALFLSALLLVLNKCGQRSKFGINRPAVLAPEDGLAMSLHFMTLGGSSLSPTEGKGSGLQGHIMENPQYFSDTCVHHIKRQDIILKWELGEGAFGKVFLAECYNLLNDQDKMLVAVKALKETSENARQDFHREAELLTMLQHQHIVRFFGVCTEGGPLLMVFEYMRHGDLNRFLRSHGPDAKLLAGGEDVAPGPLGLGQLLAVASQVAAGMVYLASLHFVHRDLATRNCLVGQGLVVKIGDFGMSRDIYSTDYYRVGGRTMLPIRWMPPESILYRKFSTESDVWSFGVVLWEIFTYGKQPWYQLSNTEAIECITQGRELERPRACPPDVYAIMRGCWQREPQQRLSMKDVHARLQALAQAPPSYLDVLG
Sequence of BDNF/NT-3 growth factors receptor (Homo sapiens) (Q16620 32-822 limits assumed): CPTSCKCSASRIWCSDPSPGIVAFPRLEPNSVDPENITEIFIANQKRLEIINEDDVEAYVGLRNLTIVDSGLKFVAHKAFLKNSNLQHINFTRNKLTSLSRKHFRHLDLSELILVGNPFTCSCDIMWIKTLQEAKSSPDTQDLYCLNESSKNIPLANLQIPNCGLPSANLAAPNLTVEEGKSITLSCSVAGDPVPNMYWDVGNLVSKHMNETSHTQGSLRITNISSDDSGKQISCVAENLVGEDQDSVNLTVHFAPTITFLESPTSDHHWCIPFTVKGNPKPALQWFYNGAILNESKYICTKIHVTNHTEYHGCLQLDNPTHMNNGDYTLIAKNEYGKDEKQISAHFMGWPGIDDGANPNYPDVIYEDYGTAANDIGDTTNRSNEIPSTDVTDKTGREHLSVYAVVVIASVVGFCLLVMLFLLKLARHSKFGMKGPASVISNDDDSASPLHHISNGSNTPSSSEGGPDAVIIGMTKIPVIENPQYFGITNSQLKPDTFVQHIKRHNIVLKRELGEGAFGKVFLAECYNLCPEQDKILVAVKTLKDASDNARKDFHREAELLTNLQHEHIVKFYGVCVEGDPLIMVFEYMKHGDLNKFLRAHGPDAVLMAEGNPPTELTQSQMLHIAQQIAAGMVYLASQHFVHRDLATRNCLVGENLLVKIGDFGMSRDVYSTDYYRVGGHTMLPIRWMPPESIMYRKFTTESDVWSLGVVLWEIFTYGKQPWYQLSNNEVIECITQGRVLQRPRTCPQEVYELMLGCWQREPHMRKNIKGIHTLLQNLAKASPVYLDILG
Sequence of NT-3 growth factor receptor (Homo sapiens) (Q16288 32-839 limits assumed): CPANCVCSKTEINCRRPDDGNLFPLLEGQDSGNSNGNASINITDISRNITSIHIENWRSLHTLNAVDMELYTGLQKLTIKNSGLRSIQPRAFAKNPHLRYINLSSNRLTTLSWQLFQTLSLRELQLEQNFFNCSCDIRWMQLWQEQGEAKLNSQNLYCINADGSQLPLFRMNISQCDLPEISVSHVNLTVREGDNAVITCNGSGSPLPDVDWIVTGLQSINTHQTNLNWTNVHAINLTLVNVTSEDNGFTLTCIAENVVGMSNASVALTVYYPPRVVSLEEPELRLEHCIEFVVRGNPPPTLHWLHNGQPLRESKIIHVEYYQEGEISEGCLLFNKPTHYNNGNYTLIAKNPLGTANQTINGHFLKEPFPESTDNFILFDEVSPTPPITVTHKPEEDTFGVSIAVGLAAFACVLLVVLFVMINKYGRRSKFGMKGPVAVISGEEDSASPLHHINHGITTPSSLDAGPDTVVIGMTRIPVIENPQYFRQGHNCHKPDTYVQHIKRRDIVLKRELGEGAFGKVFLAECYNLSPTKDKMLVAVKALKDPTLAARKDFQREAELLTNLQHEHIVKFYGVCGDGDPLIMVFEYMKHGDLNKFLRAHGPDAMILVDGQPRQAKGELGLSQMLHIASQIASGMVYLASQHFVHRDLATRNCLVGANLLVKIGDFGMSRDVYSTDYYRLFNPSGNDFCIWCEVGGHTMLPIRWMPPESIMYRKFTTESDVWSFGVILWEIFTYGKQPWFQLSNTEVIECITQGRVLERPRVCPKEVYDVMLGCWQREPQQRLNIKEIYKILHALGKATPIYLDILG
Sequence of High affinity nerve growth factor receptor (Homo sapiens) (P04629 33-796 limits assumed): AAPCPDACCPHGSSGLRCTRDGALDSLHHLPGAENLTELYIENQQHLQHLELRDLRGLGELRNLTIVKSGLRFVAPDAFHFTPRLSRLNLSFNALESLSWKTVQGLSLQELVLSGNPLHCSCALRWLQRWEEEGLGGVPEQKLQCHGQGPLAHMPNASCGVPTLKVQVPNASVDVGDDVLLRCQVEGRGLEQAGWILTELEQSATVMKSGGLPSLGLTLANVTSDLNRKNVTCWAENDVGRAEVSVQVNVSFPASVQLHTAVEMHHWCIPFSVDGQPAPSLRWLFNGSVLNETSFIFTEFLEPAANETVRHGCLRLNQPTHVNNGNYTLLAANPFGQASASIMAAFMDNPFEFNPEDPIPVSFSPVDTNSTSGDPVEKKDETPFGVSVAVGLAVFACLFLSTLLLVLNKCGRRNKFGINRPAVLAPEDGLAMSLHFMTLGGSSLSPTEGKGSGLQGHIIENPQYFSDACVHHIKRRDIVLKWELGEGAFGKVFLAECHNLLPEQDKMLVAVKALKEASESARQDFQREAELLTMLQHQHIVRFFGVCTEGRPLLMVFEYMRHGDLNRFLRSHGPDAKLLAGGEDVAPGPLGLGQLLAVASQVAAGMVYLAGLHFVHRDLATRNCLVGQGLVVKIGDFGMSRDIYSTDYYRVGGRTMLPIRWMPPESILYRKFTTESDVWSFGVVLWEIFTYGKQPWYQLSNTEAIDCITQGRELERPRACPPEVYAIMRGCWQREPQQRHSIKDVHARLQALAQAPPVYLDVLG
Sequence of Mitogen-activated protein kinase 3 (Homo sapiens) (P27361 whole entry): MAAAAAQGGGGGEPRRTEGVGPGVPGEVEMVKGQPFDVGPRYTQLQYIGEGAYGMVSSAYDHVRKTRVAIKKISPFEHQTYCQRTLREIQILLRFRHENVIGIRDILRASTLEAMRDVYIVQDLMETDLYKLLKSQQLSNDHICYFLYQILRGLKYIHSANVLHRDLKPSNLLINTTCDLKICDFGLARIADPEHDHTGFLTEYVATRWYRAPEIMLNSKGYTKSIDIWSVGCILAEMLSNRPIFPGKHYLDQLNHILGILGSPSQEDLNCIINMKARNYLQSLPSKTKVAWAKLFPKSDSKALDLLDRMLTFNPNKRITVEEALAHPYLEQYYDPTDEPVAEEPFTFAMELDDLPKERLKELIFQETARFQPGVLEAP
Sequence of Mitogen-activated protein kinase 1 (Homo sapiens) (P28482 whole entry): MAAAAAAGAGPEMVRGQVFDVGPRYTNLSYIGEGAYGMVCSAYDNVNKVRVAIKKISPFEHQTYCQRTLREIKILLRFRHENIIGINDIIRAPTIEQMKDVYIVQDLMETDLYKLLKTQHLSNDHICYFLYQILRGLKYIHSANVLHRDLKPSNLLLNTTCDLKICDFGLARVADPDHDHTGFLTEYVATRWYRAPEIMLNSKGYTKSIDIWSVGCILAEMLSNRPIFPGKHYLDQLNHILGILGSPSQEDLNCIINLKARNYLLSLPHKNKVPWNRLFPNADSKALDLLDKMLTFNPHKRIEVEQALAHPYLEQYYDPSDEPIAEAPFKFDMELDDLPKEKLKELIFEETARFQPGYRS
Sequence of Tumor necrosis factor receptor superfamily member 16 (Homo sapiens) (P08138 whole entry): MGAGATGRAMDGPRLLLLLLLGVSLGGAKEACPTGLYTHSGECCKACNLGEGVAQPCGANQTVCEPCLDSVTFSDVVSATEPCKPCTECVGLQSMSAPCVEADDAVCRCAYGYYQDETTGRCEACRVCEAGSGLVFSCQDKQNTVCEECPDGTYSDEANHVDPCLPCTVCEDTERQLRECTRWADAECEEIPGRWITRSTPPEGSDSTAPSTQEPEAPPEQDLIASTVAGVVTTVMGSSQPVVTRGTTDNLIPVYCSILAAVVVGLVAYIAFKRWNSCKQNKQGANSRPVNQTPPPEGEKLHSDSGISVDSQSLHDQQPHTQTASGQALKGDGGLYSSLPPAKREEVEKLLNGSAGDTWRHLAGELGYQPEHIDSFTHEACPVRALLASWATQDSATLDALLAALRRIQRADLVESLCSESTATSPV
Sequence of Mitogen-activated protein kinase 1 (Mus musculus) (P63085 whole entry, looked up): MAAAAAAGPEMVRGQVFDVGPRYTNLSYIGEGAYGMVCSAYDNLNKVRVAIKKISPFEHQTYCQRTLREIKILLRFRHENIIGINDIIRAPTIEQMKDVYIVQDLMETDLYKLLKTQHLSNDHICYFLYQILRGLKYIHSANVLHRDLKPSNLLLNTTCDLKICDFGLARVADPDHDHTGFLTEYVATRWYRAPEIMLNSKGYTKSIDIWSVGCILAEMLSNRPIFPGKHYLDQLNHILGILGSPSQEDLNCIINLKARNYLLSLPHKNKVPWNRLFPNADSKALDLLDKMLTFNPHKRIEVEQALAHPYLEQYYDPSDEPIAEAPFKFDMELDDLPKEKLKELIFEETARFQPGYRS

CC(C)=CCC[C@]1(C)C=Cc2c(O)c3c(c(CC=C(C)C)c2O1)O[C@]12C(=C[C@@H]4CC1C(C)(C)O[C@@]2(C/C=C(/C)C(N)=O)C4=O)C3=O [GAMBOGIC AMIDE]
1.8%: Activity (Mus musculus [12])
active: Activity [1] | Activity (Hippocampal neurone [2]) | Activity [3] | Activity (PC-12 [4]) Dose-dependent effect | Activity [7] | Activity (TrkB-stable [8]) | Activity [9] | Activity (SN56) | Activity [11] | Activity [13] | Activity (Rattus norvegicus [15]) | Activity [16] Dose-dependent effect | Activity [17] | Activity (PC-12 [18]) | Activity [20] | Activity (Hippocampal neurone [21]) Dose-dependent effect | Activity [22] | Activity [23] | Activity (Rattus norvegicus [24]) | Activity (Rattus norvegicus [25]) | Activity [26] | Activity (TrkB-stable [29]) | Activity [30] tde | Activity (PC-12 [31]) | Activity [32] | Activity [33] | Activity [34]
inactive: Activity [6] | Activity [10] | Activity [14] | Activity (HEK293) | Activity [19] | Activity [28]
6.3%: Activity (Mus musculus [27])
5 nM: EC50 [5]

CC(C)CCC[C@]1(C)C=Cc2c(O)c3c(c(CCC(C)C)c2O1)O[C@]12C(C[C@@H]4CC1C(C)(C)O[C@@]2(CCC(C)C(=O)O)C4O)C3=O (some centres undefined)
inactive: Activity [11] | Activity (T17 [36])
active: Activity (TrkB-stable [8]) | Activity (SN56) | Activity (T17 [35]) | Activity (TrkB-stable [29]) | Activity [37]

CC(C)=CCC[C@]1(C)C=Cc2c(O)c3c(c(CC=C(C)C)c2O1)O[C@]12C(=C[C@@H]4C[C@H]1C(C)(C)O[C@@]2(C/C=C(/C)C(=O)O)C4=O)C3=O [GAMBOGIC ACID]
inactive: Activity [38] | Activity [11] | Activity [17] | Activity (PC-12 [18]) | Activity (T17 [36]) | Activity [42]
85.83%: Activity (Rattus norvegicus [41])
24.41%: Activity (Rattus norvegicus [39])
active: Activity [1] | Activity (Hippocampal neurone [2]) | Activity (SN56) | Activity [40] | Activity [26] | Activity [37]
20 nM: EC50 [5]

CC(=O)Oc1c2c(c(CC=C(C)C)c3c1C(=O)C1=C[C@@H]4CC5C(C)(C)O[C@@](C/C=C(\C)C(=O)O)(C4=O)[C@@]15O3)O[C@](C)(CCC=C(C)C)C=C2
inactive: Activity [11]
active: Activity (TrkB-stable [8]) | Activity (SN56) | Activity (TrkB-stable [29])

CC(C)=CCC[C@]1(C)C=Cc2c(O)c3c(c(CC=C(C)C)c2O1)O[C@]12C(C[C@@H]4CC1C(C)(C)O[C@@]2(C/C=C(/C)C(=O)O)C4O)C3=O (some centres undefined)
active: Activity (TrkB-stable [8]) | Activity (SN56) | Activity (TrkB-stable [29])
inactive: Activity [11] | Activity (T17 [36])

CC(C)=CCC[C@]1(C)C=Cc2c(O)c3c(c(CC=C(C)C)c2O1)O[C@]12C(=C[C@@H]4CC1C(C)(C)O[C@@]2(C/C=C(/C)C(=O)O)C4O)C3=O (some centres undefined)
inactive: Activity [11]
active: Activity (TrkB-stable [8]) | Activity (SN56) | Activity (PC-12 [18]) | Activity (TrkB-stable [29])
200 nM: EC50 [5]

COC(=O)/C(C)=C\C[C@@]12OC(C)(C)C3C[C@@H](C=C4C(=O)c5c(OC)c6c(c(CC=C(C)C)c5O[C@]431)O[C@](C)(CCC=C(C)C)C=C6)C2=O
120 nM: EC50 [5]
active: Activity (TrkB-stable [8]) | Activity (SN56) | Activity (TrkB-stable [29])
inactive: Activity [11] | Activity (PC-12 [18])
